RAD52 inh – RAD52 (human) annealing inhibition | 0.46% of 360,000 active | AID 651710 | inhibition, % at 18.7 µM | recombinant RAD52 DNA annealing, FRET fluorescence | P43351;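 active = every replicate showing at least 50% inhibition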
FN deposit inh – fibronectin deposition inhibition. AH1F fibroblasts, Alexa488-fibronectin deposition fluorescence, overnight. inhibition, % at 12.6 µM. 0.086% of 350,000 active;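 active = mean inhibition across replicates of 30% or more, regardless of how many single replicates reach that level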;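 also: positive control wells lacked labelled fibronectin entirely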
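Assay system: AH1F fibroblasts / Quantity: 10000 cells per well / Medium: DMEM plus 2% serum, read in PBS / Reagent: labelled fibronectin 24 nM / Dosing: single dose, pinned / Times: 1 h cell attachment, overnight exposure to compound and label / Signal: fluorescence, ex 485 nm, em 525 nm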
N-glyco inh – N-linked glycosylation inhibition | 0.23% of 360,000 active | AID 588692 | reporter increase, % at 12.5 µM | D54 ERlucT glycosylation luciferase reporter, 24 h; percent of 100 nM tunicamycin response;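 active = mean luciferase reporter signal, scaled so untreated is 0 and the glycosylation-blocking control 100, at or above a set limit in every replicate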;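 also: luciferase carries N-glycosylation sites so blocking glycosylation raises the light; 0% = median of neutral control wells and 100% = median of 100 nM tunicamycin wells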
RAD54 branch – RAD54 (human) branch migration inhibition; AID 602329; Q92698; inhibition, % at 10.4 µM; 0.14% of 360,000 active; RAD54 Holliday junction branch migration, FAM/BHQ fluorescence;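 active = mean normalized replicate activity at least 40 and at least half of replicates scoring 40 or more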;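 also: 0% = median of neutral control wells and 100% = median of positive control wells; inhibitors cause a drop in the FAM fluorescence signal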
CaV13 ICDI inh – Primary screen for inhibitors of IQ motif and Ca2+-dependent inactivation inhibitor domain binding in CACNA1D, Förster resonance energy transfer in living cells, …; 0.098% of 340,000 active; HEK cells, CFP/YFP FRET ICDI-IQ, plate reader, 10 min; percent FRET-ratio fall versus neutral wells; inhibition, % at 12.3 µM;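 active = mean replicate inhibition of at least 30% and at least 1% of replicates passing that level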;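 also: 0% = median of the neutral control wells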
DNA binder FP – counter-screen for RAD52 inhibitors: DNA binding compounds | shares compounds with RAD52 inh | Salmon sperm DNA/acridine orange FP displacement | AC50, µM | 8% of 1,000 active;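 active = fitted half-maximal concentration for signal loss at or below twice the highest dose tested, in every separate run, actives reach about 64 µM in these data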
Starred values were filed as active, the others as inactive; i = inactive; ? = inconclusive; · = not tested or not shown. The list is not random: actives were taken first. Their share in the collection is about 0.7%.

SMILES	RAD52 inh	FN deposit inh	N-glyco inh	RAD54 branch	CaV13 ICDI inh	DNA binder FP
Cc1noc(C)c1S(=O)(=O)Nc1ccc2c(c1)CC(=O)N([C@@H](C)CO)C[C@H](C)[C@H](CN(C)Cc1ccc3c(c1)OCO3)O2	-1	·	·	-1	·	·
C[C@@H]1CN([C@@H](C)CO)C(=O)c2c(c3ccccc3n2C)-c2ccccc2CO[C@H]1CN(C)CC1CCCCC1	·	0	·	·	·	·
Cc1ccc(C(=O)C[n+]2ccc3ccccc3c2)cc1	-6	-1	4	·	-17	·
O=C(C[C@@H]1CC[C@@H]2[C@H](COC[C@H](O)CN2S(=O)(=O)c2ccc(F)cc2)O1)NCC1CC1	3	-5	·	-5	·	·
Nc1ccc2nc[nH]c2c1	85*	13	9	·	-5	i
COc1cccc2sc(N(CCCN(C)C)C(=O)c3sc4ccccc4c3Cl)nc12	58*	6	-2	33	-5	i
CCCCCC[N+](C)(C)CC/C=C1/c2ccccc2Sc2ccc(Cl)cc21	63*	12	1	·	6	i
NC(N)=N/N=C(\N=Nc1ccccc1)c1cccc2cccnc12	15	-11	6	·	-4	·
CN(C)CCOc1ccc2c(c1)C(=O)C(=Cc1ncc([N+](=O)[O-])n1C)C2	88*	6	-19	62*	-8	i
Cc1cc(N2CCOCC2)nc2ccc(NC(=S)NC(C)C)cc12	53*	2	3	8	-18	i
C[C@H](CO)N1C[C@H](C)[C@@H](CN(C)Cc2ccc(-c3ccccc3)cc2)Oc2ccc(NC(=O)CCCN(C)C)cc2C1=O	25	-4	·	11	·	·
CCOC(=O)c1c(C)n(-c2ccc(C)cc2)c2ccc(OCC(O)CN3CCN(C)CC3)cc12 (stereo not drawn)	97*	28	-4	·	-2	i
C[N+]1(C)CC2=Cc3ccccc3CC2C1 (stereo not drawn)	-9	2	-3	·	-5	·
COc1cccc(S(=O)(=O)NCC(=O)N2CCCCCC2)c1	108*	8	1	-1	-5	i
COc1cc(NS(C)(=O)=O)ccc1Nc1c2ccccc2nc2ccccc12	55*	3	-7	56*	-4	i
COc1ccc2nc3cc(Cl)ccc3c(Nc3ccc(O)c(CN4CCN(C)CC4)c3)c2c1	104*	-1	-9	·	-4	6.1µM*
O=C(c1cccnc1)N1CC(=O)N2[C@H](CO)[C@H](c3ccc(/C=C/c4ccccc4)cc3)[C@H]2C1	-17	·	·	·	·	·
COc1ccc(CCn2c(=N)c(S(=O)(=O)c3ccc(Cl)cc3)cc3c(=O)n4ccccc4nc32)cc1	-63	-2	4	-8	-3	·
CN(C)CCCN(C(=O)c1cc2cc([N+](=O)[O-])ccc2s1)c1nc2cc3c(cc2s1)OCCO3	51*	8	-7	-3	-7	i
CC(C)Nc1ncnc2c1cnn2-c1ccccc1	-1	-12	-9	-11	-6	·
CCOC(=O)N1CCN(C(=S)Nc2ccc3nc(N4CCN(CC)CC4)cc(C)c3c2)CC1	54*	-12	-4	37	-5	i
CC(C)(C)S(=O)N1Cc2cc(C(=O)NCCCN3CCOCC3)nc(-c3cccc(-c4cc5ccccc5o4)c3)c2[C@@H]1CCO (stereo partly drawn)	-4	17	2	-9	-8	i
CCN(CC)c1ccc(N=Cc2ccc(N(CC)CC)cc2O)cc1	·	2	2	·	-4	·
CCC(=O)N1[C@H](C#N)[C@H](c2ccccc2-c2cccc(C)c2)[C@@H]1CO	-16	-8	·	·	·	·
CN(C)CCCN(C(=O)c1nc2ccccc2s1)c1nc2ccc(F)cc2s1	84*	-18	1	2	9	i
SMILES	RAD52 inh	FN deposit inh	N-glyco inh	RAD54 branch	CaV13 ICDI inh	DNA binder FP
Cc1ccc(S(=O)(=O)NCC[C@@H]2CC[C@H](NC(=O)c3ccccn3)[C@@H](CO)O2)cc1	-4	·	·	1	·	·
Oc1c(CN2CCOCC2)cc(CN2CCOCC2)c(O)c1O	61*	-7	0	1	-9	i
Cc1ccc(C(=O)CSc2nn3c(=O)c(C(C)(C)C)nnc3s2)cc1	·	·	?	5	·	·
O=C(Nc1ccc(CN2CCOCC2)cc1)c1ccc(-c2ccc(Br)cc2)o1	51*	·	3	2	-9	i
COc1ccc2c3c([nH]c2c1)C(C)N(CCC(=O)NN)CC3 (stereo not drawn)	79*	-5	-4	27	-4	i
O=C(C[C@H]1C=C[C@@H](NC(=O)Nc2cc(F)ccc2F)[C@H](CO)O1)NCc1ccc2c(c1)OCO2	-9	-1	·	-1	·	·
Cc1cc(=O)oc2cc(OCC3CC(c4ccc(Cl)cc4)=NO3)ccc12 (stereo not drawn)	·	-4	0	5	-6	·
O=C(NCc1cccnc1)c1ccc(-c2ccc(Cl)cc2)o1	-8	·	4	·	5	·
Nc1ccc2ncccc2c1N	·	-12	12	9	-4	·
C[C@@H](c1ccccc1)N1C[C@H](COCc2ccccc2)Oc2cc(N3CC[C@H](N(C)C)C3)ccc2S1(=O)=O	52*	2	·	·	-11	i
CN1Cc2c(N3CCOCC3)nc3sc(C(=O)c4ccccc4)c(N)c3c2CC1(C)C	60*	0	-4	·	-9	i
C[C@H](O)C#Cc1cnc2c(c1)C(=O)N([C@H](C)CO)C[C@@H](C)[C@H](CN(C)C(=O)CC1CC1)O2	-3	-4	·	0	·	·
C[C@H]1CN([C@@H](C)CO)S(=O)(=O)c2ccc(C#CC3(O)CCCC3)cc2O[C@@H]1CN(C)C(=O)Cc1ccncc1	-20	-14	·	1	·	·
COc1ccc(/C=N/Nc2cc(C)nc3c(C)cccc23)cc1	80*	6	5	61*	-11	?
CNC[C@H](O)c1ccc(O)c(O)c1	0	8	0	1	-6	·
CCOC(=O)c1c(-c2ccccc2)oc2ccc(OCC(O)CNCCN(C)C)cc12 (stereo not drawn)	83*	8	-6	38	-4	i
O=C(Nc1ccn(CCCN2CCN(Cc3cccc4ccccc34)CC2)c(=O)n1)OCc1ccccc1	52*	7	-3	·	-6	i
O=C(Cc1ccccc1)N1CC2(C1)[C@@H](c1ccccc1)[C@H](CO)N2C(=O)Cc1ccccc1	-98	·	·	·	·	·
CO[C@H]1CC[C@H]2CCOc3ccc(C#N)cc3C(=O)N(C)C[C@H](OC)[C@@H](C)C(=O)N(C)C[C@H]1O2	-5	5	·	0	·	·
Cc1cc(C)c2nc(N(CCCN(C)C)C(=O)c3ccc4c(c3)CCCC4)sc2c1	58*	·	·	·	-6	i
COc1cccc(S(=O)(=O)Nc2ccc3c(c2)[C@@H]2C[C@@H](CC(=O)NC4CCCCC4)O[C@@H](CO)[C@@H]2O3)c1	0	5	·	1	·	·
CCCN1C[C@H](C)[C@@H](OC)CN(C)C(=O)c2ccc(NC(=O)CC)cc2OC[C@H]1C	·	-2	·	·	·	·
Cc1ccc2c(c1)c1c(n2CC(O)CNC(C)(C)C)CCCC1 (stereo not drawn)	52*	0	4	12	-43	i
CC(=O)c1cccc(-c2cnc3c(NC=O)cc(-c4ccc(C(=O)N5CCOCC5)cc4)cn23)c1	-34	11	-6	7	-5	·

Assay outcomes as filed in PubChem.
